# Experimental data from ChEMBL document CHEMBL1157043, “An eco-friendly synthesis and antimicrobial activities of dihydro-2H-benzo- and naphtho-1,3-oxazine derivatives” (Eur J Med Chem, 2010).
# Tests used:
# Klebsiella pneumoniae = test: Antimicrobial activity against Klebsiella pneumoniae after 24 hrs; type: functional
# Procedure, shortened: (§1)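 NCCLS microdilution in Mueller Hinton broth. Strains were grown 24 h on nutrient agar at 37 °C, suspended at about 1.0–2.0 × 10^7 cells/mL (McFarland-matched) in saline with 0.05% Tween 20, then diluted 100 µL into 10 mL medium. Compounds were taken from a 1 mg/mL DMSO stock as twofold dilutions, top final 50 µg/mL. Incubation was 35 °C in a moist, dark chamber, and MIC was read spectrophotometrically at 24 h.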
# Aspergillus fumigatus = test: Antimicrobial activity against Aspergillus fumigatus after 72 to 96 hrs
# Pseudomonas aeruginosa = test: Antimicrobial activity against Pseudomonas aeruginosa after 24 hrs; type: functional; procedure, shortened: as §1
# Candida parapsilosis = test: Antimicrobial activity against Candida parapsilosis ATCC 22019 after 24 hrs; type: functional; conditions: Lodderomyces parapsilosis, ATCC 22019, 24 h
# Procedure, shortened: (§2)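 Broth microdilution per NCCLS guidelines in MOPS-buffered RPMI 1640. Starting inoculum was 1-5 × 10^3 cfu/mL, and plates were incubated at 35 °C. MIC was read spectrophotometrically at 492 nm after 24–48 h for yeasts and 72–96 h for mycelial fungi.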
# Sporothrix schenckii = test: Antimicrobial activity against Sporothrix schenckii after 24 hrs; type: functional; procedure, shortened: as §2
# Candida albicans = test: Antimicrobial activity against Candida albicans after 24 hrs; type: functional; procedure, shortened: as §2
# Cryptococcus neoformans = test: Antimicrobial activity against Cryptococcus neoformans after 24 hrs; type: functional; procedure, shortened: as §2
# Staphylococcus aureus = test: Antimicrobial activity against Staphylococcus aureus after 24 hrs; type: functional; procedure, shortened: as §1
# [1] = tested on: Trichophyton mentagrophytes; test: Antimicrobial activity against Trichophyton mentagrophytes after 72 to 96 hrs
# Escherichia coli = test: Antimicrobial activity against Escherichia coli after 24 hrs; type: functional; procedure, shortened: as §1
# L929 [2] = test: Cytotoxicity against mouse L929 cells at 6.25 ug/ml after 24 hrs by MTT assay; type: cell-based; conditions: l929, 24 h
# Procedure, shortened: (§3)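 L929 mouse fibroblasts were grown in RPMI 1640 with 10% FBS at 37 °C under 5% CO2 and seeded at 1.0 × 10^5 cells/mL. At 80% confluence the medium was switched to serum-free RPMI, and cells were exposed 24 h to 0.09–25 µg/mL in twofold steps. After PBS washes, cells got 0.5 mg/mL MTT for 4 h at 37 °C, then DMSO for 30 min at room temperature. Viability was calculated as (A570−A630) relative to untreated cells.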
# L929 [3] = test: Cytotoxicity against mouse L929 cells assessed as change in morphology at 6.25 ug/ml after 24 hrs […]; type: cell-based; conditions: l929, 24 h
# Procedure, shortened: (§4)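 L929 fibroblasts (serum-free RPMI, 37 °C, 5% CO2) were exposed to compound for 24 h, then fixed and stained with Giemsa for 30 min at 37 °C. Excess stain was washed off with PBS, plates were air-dried, and cell morphology was examined under a phase contrast microscope against untreated controls.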
# [4] = Cytotoxicity against mouse L929 cells assessed as viability at 12.5 to 25 ug/ml after 24 hrs by MTT assay; type: cell-based; conditions: read-out: Activity; procedure, shortened: as §3
# L929 [5] = test: Cytotoxicity against mouse L929 cells assessed as change in cellular morphology at 12.5 to 25 ug/ml after 24 hrs […]; type: cell-based; conditions: l929, 24 h; procedure, shortened: as §4
SMILES,MIC (Klebsiella pneumoniae),MIC (Aspergillus fumigatus),MIC (Pseudomonas aeruginosa),MIC (Candida parapsilosis),MIC (Sporothrix schenckii),MIC (Candida albicans),MIC (Cryptococcus neoformans),MIC (Staphylococcus aureus),MIC [1],MIC (Escherichia coli),Activity (L929 [2]),Activity (L929 [3]),viability at 24 h [4],Activity (L929 [5])
Cc1ccc(N2COc3ccc(C)cc3C2)cc1,50 µg/mL,50 µg/mL,> 50 µg/mL,50 µg/mL,12.5 µg/mL,50 µg/mL,50 µg/mL,25 µg/mL,12.5 µg/mL,25 µg/mL,,,,
Clc1ccc2c(c1)CN(c1ccccc1Cl)CO2,> 50 µg/mL,25 µg/mL,> 50 µg/mL,25 µg/mL,6.25 µg/mL,12.5 µg/mL,12.5 µg/mL,6.25 µg/mL,3.12 µg/mL,> 50 µg/mL,Non-toxic,Non-toxic,> 90%,Toxic
c1ccc(N2COc3ccc4ccccc4c3C2)cc1,> 50 µg/mL,> 50 µg/mL,50 µg/mL,> 50 µg/mL,25 µg/mL,50 µg/mL,> 50 µg/mL,> 50 µg/mL,> 50 µg/mL,50 µg/mL,,,,
CCCCN1COc2ccc3ccccc3c2C1,> 50 µg/mL,> 50 µg/mL,> 50 µg/mL,> 50 µg/mL,50 µg/mL,> 50 µg/mL,50 µg/mL,> 50 µg/mL,25 µg/mL,> 50 µg/mL,,,,
OC(Cn1cncn1)(Cn1cncn1)c1ccc(F)cc1F [FLUCONAZOLE],,2 µg/mL,,1 µg/mL,2 µg/mL,0.5 µg/mL,1 µg/mL,,1 µg/mL,,,,,
Clc1ccc(Cl)c(N2COc3ccc4ccccc4c3C2)c1,> 50 µg/mL,> 50 µg/mL,> 50 µg/mL,> 50 µg/mL,> 50 µg/mL,> 50 µg/mL,> 50 µg/mL,> 50 µg/mL,50 µg/mL,50 µg/mL,,,,
Clc1ccc2c(c1)CN(CCN1COc3ccc(Cl)cc3C1)CO2,> 50 µg/mL,50 µg/mL,> 50 µg/mL,25 µg/mL,6.25 µg/mL,12.5 µg/mL,12.5 µg/mL,12.5 µg/mL,3.12 µg/mL,> 50 µg/mL,Non-toxic,Non-toxic,> 90%,Toxic
Clc1ccc2c(c1)CN(c1ccccc1)CO2,50 µg/mL,25 µg/mL,> 50 µg/mL,50 µg/mL,6.25 µg/mL,50 µg/mL,50 µg/mL,25 µg/mL,12.5 µg/mL,12.5 µg/mL,,,,
Cc1cccc2c1OCN(c1ccccc1)C2,> 50 µg/mL,50 µg/mL,> 50 µg/mL,50 µg/mL,25 µg/mL,50 µg/mL,> 50 µg/mL,50 µg/mL,25 µg/mL,25 µg/mL,,,,
CCCCN1COc2ccccc2C1,> 50 µg/mL,> 50 µg/mL,> 50 µg/mL,> 50 µg/mL,50 µg/mL,> 50 µg/mL,> 50 µg/mL,> 50 µg/mL,50 µg/mL,50 µg/mL,,,,
c1ccc2c3c(ccc2c1)OCN(C1CCCCC1)C3,> 50 µg/mL,> 50 µg/mL,> 50 µg/mL,> 50 µg/mL,50 µg/mL,50 µg/mL,50 µg/mL,> 50 µg/mL,25 µg/mL,> 50 µg/mL,,,,
c1ccc2c(c1)CN(C1CCCCC1)CO2,> 50 µg/mL,> 50 µg/mL,> 50 µg/mL,> 50 µg/mL,> 50 µg/mL,> 50 µg/mL,> 50 µg/mL,> 50 µg/mL,50 µg/mL,> 50 µg/mL,,,,
Cc1ccc(N2COc3ccc(Cl)cc3C2)cc1,25 µg/mL,25 µg/mL,> 50 µg/mL,25 µg/mL,6.25 µg/mL,25 µg/mL,50 µg/mL,12.5 µg/mL,12.5 µg/mL,6.25 µg/mL,,,,
CCCCN1COc2ccc(Cl)cc2C1,> 50 µg/mL,> 50 µg/mL,> 50 µg/mL,> 50 µg/mL,25 µg/mL,> 50 µg/mL,> 50 µg/mL,> 50 µg/mL,50 µg/mL,> 50 µg/mL,,,,
